Laboratory results from article PMC5901702 (Journal of biomolecular screening, 2012).

Target: T1, rat IDE (Rattus norvegicus, UniProt P35559)
T1 sequence (P35559 1-1019): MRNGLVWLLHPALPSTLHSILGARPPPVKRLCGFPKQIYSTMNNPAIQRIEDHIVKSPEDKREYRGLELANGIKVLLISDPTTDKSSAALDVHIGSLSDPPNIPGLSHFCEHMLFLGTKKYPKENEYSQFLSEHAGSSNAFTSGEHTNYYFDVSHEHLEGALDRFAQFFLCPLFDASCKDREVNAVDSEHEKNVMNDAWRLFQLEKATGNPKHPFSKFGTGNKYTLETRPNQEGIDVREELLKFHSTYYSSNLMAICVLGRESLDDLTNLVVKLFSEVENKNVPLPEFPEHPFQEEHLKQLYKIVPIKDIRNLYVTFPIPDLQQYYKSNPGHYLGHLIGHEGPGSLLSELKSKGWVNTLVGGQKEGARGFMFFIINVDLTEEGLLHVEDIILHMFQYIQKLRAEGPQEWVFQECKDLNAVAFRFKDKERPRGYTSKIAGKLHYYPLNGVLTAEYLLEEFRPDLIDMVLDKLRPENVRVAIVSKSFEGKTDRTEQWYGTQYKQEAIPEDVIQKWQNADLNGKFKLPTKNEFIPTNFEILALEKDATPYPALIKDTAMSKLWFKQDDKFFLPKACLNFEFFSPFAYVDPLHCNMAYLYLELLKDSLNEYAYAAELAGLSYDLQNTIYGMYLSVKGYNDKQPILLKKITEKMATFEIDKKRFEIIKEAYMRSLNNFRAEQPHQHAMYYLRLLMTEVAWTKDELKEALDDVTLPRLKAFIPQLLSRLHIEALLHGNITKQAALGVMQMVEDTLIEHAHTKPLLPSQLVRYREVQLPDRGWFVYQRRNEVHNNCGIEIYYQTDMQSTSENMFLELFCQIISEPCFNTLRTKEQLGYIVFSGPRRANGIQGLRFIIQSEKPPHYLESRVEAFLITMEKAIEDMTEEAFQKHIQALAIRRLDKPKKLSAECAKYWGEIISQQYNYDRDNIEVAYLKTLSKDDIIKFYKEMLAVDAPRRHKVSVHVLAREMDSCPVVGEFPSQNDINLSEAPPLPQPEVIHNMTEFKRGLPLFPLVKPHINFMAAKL
Assay: Thermal melt
Type: binding
Conditions: 100 µM compound; rat IDE 0.5 µM; 28 to 70 °C
How it was run: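 Thermal shift: recombinant rat IDE (0.5 µM) with 5× SYPRO Orange in 0.1 M KPi pH 7.6, plus DMSO or compound (100 µM). Samples were held 60 min in the dark at room temperature under mineral oil, then heated 28–70 °C in 1–3 °C steps. Fluorescence was read at 465/590 nm. Tm came from a four-parameter variable-slope sigmoidal fit.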

## O=S(=O)(O)c1cc(O)c2c(O)c(N=Nc3cccc4ccccc34)c(S(=O)(=O)O)cc2c1 [Compound 3]
  shift in thermal melting profile (Tm) of IDE: substantial shift in the melting profile
